The text below walks through data of ChEMBL document CHEMBL1671669, “Novel antimalarial aminoquinolines: heme binding and effects on normal or Plasmodium falciparum-parasitized human erythrocytes” (Antimicrob Agents Chemother, 2009).

pIC50: −log10 of the molar value. Active and inactive are the calls of the source. The rule behind the calls is not given here.

A short description of data set [1]: Toxicity in human RBC assessed as hemolysis pretreated at 50 uM for 30 mins followed by washing and incubated with 40 uM ferriprotoporphyrin 9 for 2hrs. The format is cell-based. The note with it: erythrocyte. Put shortly:
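RBC exposed 30 min to 50 μM compound, washed, then held 2 h with 40 μM FP; hemolysis read from supernatant Hb at A412.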

Data set [2] is described as follows: Toxicity in human RBC assessed as potentiation of ferriprotoporphyrin 9-induced hemolysis at 50 uM after 2hrs in presence of 10 uM. Format: cell-based. To be noted: erythrocyte. Put shortly:
(§1)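 Human RBC at 5% Htc in PBS-glucose held 2 h at 37°C with a range of compound concentrations, alone or with 10 μM FP. Cells spun down; hemolysis read as A412 of released Hb in supernatant. Five experiments in triplicate.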

Data set [3] relates to Plasmodium falciparum. As to the kind of experiment: Antiplasmodial activity against chloroquine-susceptible Plasmodium falciparum D10. The format is functional, organism-based.
The subject of the next data set is Erythrocyte. The data set is described as follows: Induction of denaturation of hemoglobin in human RBC in acidic condition assessed as denatured hemoglobin level per millimitre of packed RBC. The format is functional. Put shortly: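 Fitch-Russell method: intact RBC from 50 μl packed cells brought to 10 ml in 150 mM sodium acetate pH 5.0, held 90 min at 39°C with or without compound at 100 μM. Pellets spun at 3,500 × g, washed thrice in acetate, dissolved in 10 mM Tris-HCl, 2.5% SDS, 0.2 N NaOH; denatured Hb taken as FP from A412 minus A700.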

The subject of data set [4] is Plasmodium falciparum. The data set is described as follows: Antiplasmodial activity against chloroquine-resistant Plasmodium falciparum W2. Format: functional, organism-based.
Data set [5] is filed under the species Homo sapiens. As to the kind of experiment: Binding affinity to normal human RBC membrane in presence of 15% hematocrit by fluorimetric method. Put shortly: (§2)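 Human A+ RBC (citrate-phosphate-dextrose, ≤10 days), washed in cold PBS, held at 15% Htc in PBS-5 mM glucose. Incubation with compound (10 to 50 μM, 50 μM for parasitized comparisons) 30 min at 37°C. Normal RBC or D10/W2-parasitized RBC at 4,0% parasitemia. Cells pelleted, washed free of unbound drug, extracted into CHCl3-1 N HCl, quinoline read by fluorescence.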

Data set [6] in a line: Toxicity in human RBC assessed as hemolysis at 50 uM. The format is cell-based. To be noted: erythrocyte. Put shortly:
as §1

Data set [7] is described as follows: Toxicity in human RBC assessed as hemolysis at 50 uM at 40 degC in presence of 10 uM ferriprotoporphyrin 9. Format: cell-based, Erythrocyte. The note with it: human red blood cells (RBC), read-out: Activity. Put shortly: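 Hemolysis assay as for the 37°C format (5% Htc RBC, PBS-glucose, 2 h, 10 μM FP, supernatant A412 read-out), but run at 40°C.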
A short description of data set [8]: Drug uptake in human RBC at 50 uM in absence of 10 um ferriprotoporphyrin 9. The note with it: erythrocyte. The format is ADME, cell-based. Put shortly: (§3)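 Washed human RBC given 50 μM compound for 30 min at 37°C, with or without 10 μM FP. Total uptake and membrane-bound fraction measured fluorimetrically after washing and CHCl3-1 N HCl extraction. One representative experiment in triplicate.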

The species named for data set [9] is Homo sapiens. As to the kind of experiment: Ratio of binding affinity to human RBC membrane parasitized with Plasmodium falciparum D10 to binding affinity to normal human RBC. Put shortly:
as §2

The species entered for data set [10] is Homo sapiens. The data set is described as follows: Ratio of binding affinity to human RBC membrane parasitized with Plasmodium falciparum W2 to binding affinity to normal human RBC. Put shortly:
as §2

The next data set concerns Ferriprotoporphyrin IX. As to the kind of experiment: Binding affinity to ferriprotoporphyrin 9sassessed as quenching of Soret band in presence of 40% DMSO-10 mM sodium phosphate buffer at pH 6.0. A digest of the protocol:
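Heme (FP, fresh stock in 0.02 N NaOH diluted in PBS) at 15 μM final in 10 mM sodium phosphate pH 6.0 with 40% DMSO, compound added at 1 to 200 μM; absorption spectra read after 2 min, Soret band quenching followed. Job's plot run in parallel (FP plus compound totalling 10 μM, A400 difference vs molar ratio). Three experiments in triplicate.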

The nature of data set [11]: Octanol-water partition coefficient, log P of the compound. The format is physicochemical.
The nature of data set [12]: Drug uptake in human RBC at 50 uM in presence of 10 um ferriprotoporphyrin 9. The format is ADME, cell-based. The note with it: erythrocyte. A digest of the protocol:
as §3

A short description of data set [13]: Distribution coefficient, log D of the compound at pH 7.4. The format is physicochemical. The note with it: octanol/water.
In data set [14] the test system is Plasmodium falciparum. The data set is described as follows: Resistance index, ratio of IC50 for chloroquine-resistant Plasmodium falciparum W2 to IC50 for chloroquine-susceptible Plasmodium falciparum D10. Format: functional.
Data set [15] is described as follows: Lipid accumulation ratio of the compound. Format: physicochemical. Put shortly: (§4)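 VAR taken as antilog of calculated log D7.4 minus calculated log D5.2. log D from log P and pKa values measured potentiometrically at 25°C in 0.15 M KCl (n-octanol/0.15 M KCl partitioning). LAR calculated by an earlier published procedure.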
Data set [16] is described as follows: Inhibition of beta-hematin formation by BHIA assay. Format: functional.
Data set [17] is described as follows: Vacuolar accumulation ratio of the compound at pH 5.2. The format is ADME. A digest of the protocol:
as §4

In general, IC90 refers to the concentration needed for an effect of 90%. A lower IC90 goes with greater potency. In the case of `CCN(CC)CCCC(C)Nc1ccnc2cc(Cl)ccc12` (stereo not drawn) [CHLOROQUINE], the Activity entry was “Non-toxic” in [1]; “Toxic” in data set [2]; 40 nmol/h in the data set with Erythrocyte; “Dose-dependent effect” in the data set listed under Homo sapiens [5]; “Non-toxic” in [6]. Further, the IC90 in the data set on Plasmodium falciparum [3] is 44.6 nM; in the data set with Plasmodium falciparum [4], 441 nM. Further, in [7], the hemolysis at 50 µM was determined as 84%. The Drug uptake in [8] is recorded as 10%.

Usually pIC50 stands for −log10 of the IC50, conventionally taken in molar units. Read a high pIC50 as a low IC50. The logP is the decadic logarithm of the partition coefficient of the neutral form, usually between octanol and water. Read a high logP as a more lipophilic compound. For orientation: logD means the decadic logarithm of the distribution of all forms, ionised or not, between an organic phase and buffer at a given pH. Low values mean lower lipophilicity, high ones higher lipophilicity. As to `Clc1ccc2c(NC[C@@H]3CCCN4CCCC[C@H]34)ccnc2c1`, the Activity entry in data set [1] was “Non-toxic”; in data set [2], “Toxic”; in the data set listed under Homo sapiens [5] it was “Dose-dependent effect”; in data set [6], “Non-toxic”. Also, the Ratio in the data set filed under Homo sapiens [9] stood at 1.5; in the data set filed under Homo sapiens [10] it was 2; in [15], 182; in data set [17], 22600. The values for the negative-log IC50 (pIC50) in the data set on Plasmodium falciparum [3] and with Plasmodium falciparum [4] were 7.58 and 7.38, respectively. Moreover, the IC90 in the data set on Plasmodium falciparum [3] came to 34.3 nM; in the data set with Plasmodium falciparum [4], 54.9 nM. The result with Erythrocyte and in the data set on Ferriprotoporphyrin IX was Active. Also, in data set [11], the logP is 4.94. Moreover, the figures for the Drug uptake in data set [12] and in [8] were 50% and 18%, respectively. The compound further registered a logD in [13] of 2.26. Moreover, the “Ratio IC50” value in the data set on Plasmodium falciparum [14] turned out to be 1.59. Also, the hemolysis at 50 µM in data set [7] was 28%. The same compound had an IC50 in data set [16] of 1.52 equiv. Further, the inhibition entry in data set [16] was “Dose-dependent effect”.

With `Clc1ccc2c(N[C@H]3CCCN4CCCC[C@H]34)ccnc2c1`, the Activity entry in [1] is “Non-toxic”; in data set [2], “Toxic”; in the data set filed under Homo sapiens [5], “Dose-dependent effect”; in data set [6], “Non-toxic”. Also, the Ratio in the data set listed under Homo sapiens [9] turned out to be 2; in the data set listed under Homo sapiens [10], 1.5; in data set [15] it was 490; in data set [17], 14900. Also, the pIC50 with Plasmodium falciparum [3] was 7.62; in the data set with Plasmodium falciparum [4], 7.67. Further, the results for the IC90 in the data set on Plasmodium falciparum [3] and in the data set with Plasmodium falciparum [4] were 35.1 nM and 33.1 nM, respectively. Also, the outcome in the data set on Erythrocyte and with Ferriprotoporphyrin IX was Active. In [11], this compound displayed a logP of 4.57. The Drug uptake in data set [12] is 50%; in [8] it was 18%. In data set [13], this compound returned a logD of 2.69. Further, the “Ratio IC50” value in the data set with Plasmodium falciparum [14] was 0.88. Also, in data set [7], the hemolysis at 50 µM was 50%. In data set [16], this compound showed an IC50 of 1.12 equiv. Besides, in [16], the inhibition result is “Dose-dependent effect”.
